# Hits are enriched below; roughly 11% of the tested compounds scored in any of these assays.
# Htt clearance: compounds clearing mutant huntingtin protein | inhibition, % at 1.5 µM | HeLa Exon1htt(103Q)mCFP, aggregate imaging; zero = plate's median compound well | AID 853 | actives 0.42% (n = 47,000);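 active = inhibition of aggregate fluorescence above about 70%, also judged a hit by eye on the cell image, limit read from the data, passing the limit was not always enough; inconclusive = no rule stated for this call; inactive = not judged a hit on image review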;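 note: cells exposed to compound for three days before fixation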
# SF-1 act: activates the human nuclear receptor SF-1; actives 1.9% (n = 65,000); Q13285; CHO-K1 Gal4-SF-1 LBD luciferase reporter; % increase over DMSO SF-1-specific signal; activation, % at 10 µM;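 active = activation above the mean activation of all tested compounds plus 3 SD, cut at about 50% in these data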
# Target sequence (Q13285 whole entry, looked up, the tested form may be a part): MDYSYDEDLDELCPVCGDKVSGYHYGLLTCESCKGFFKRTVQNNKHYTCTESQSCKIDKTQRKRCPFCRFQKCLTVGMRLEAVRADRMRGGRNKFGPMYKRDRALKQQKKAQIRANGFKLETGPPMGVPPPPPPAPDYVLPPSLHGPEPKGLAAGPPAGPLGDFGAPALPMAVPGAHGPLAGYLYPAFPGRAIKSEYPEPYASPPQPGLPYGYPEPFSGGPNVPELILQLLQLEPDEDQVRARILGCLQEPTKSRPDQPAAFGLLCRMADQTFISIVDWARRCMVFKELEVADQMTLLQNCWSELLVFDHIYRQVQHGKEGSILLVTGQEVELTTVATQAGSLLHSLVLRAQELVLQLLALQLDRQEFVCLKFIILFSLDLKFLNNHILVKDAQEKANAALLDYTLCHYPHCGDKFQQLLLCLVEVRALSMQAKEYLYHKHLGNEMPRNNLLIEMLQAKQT
#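 Compound – one dose, 10 µM compound, 1% DMSO · Test system – transient Gal4-SF-1 LBD reporter, CHO-K1 · Input – 4,000 cells in each well · Read-out basis – percent activation relative to DMSO median and mock-transfected background · Replicates – single measurement per compound · Technique – steady-glow luciferase luminescence, read after 15 min reagent incubation · Timing – 20 h compound treatment, 37 °C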
# D1 allo mod: allosteric modulators of human D1 dopamine receptor; P21728; HEK293 D1, CRE-luciferase, dopamine EC30 potentiation; actives deviate in either direction; B-score at 10 µM; actives 5.9% (n = 58,000);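 active = luminescence count or its row- and column-corrected plate score outside the 99.7% band of the plate's sample wells, on either side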
# RORA act: activators of human nuclear receptor RORA. P35398. CHO-K1 Gal4-RORA LBD luciferase reporter, luminescence; percent increase over mock-subtracted basal signal. activation, % at 10 µM. actives 1.5% (n = 65,000);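 active = activation above the mean of all tested compounds plus 3 SD, cut at about 49% in these data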;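 note: 0% = DMSO-treated RORA cells and 100% = added signal equal to DMSO minus mock-transfected cells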
# M1 antag: blocks the rat M1 muscarinic receptor response to acetylcholine. actives 3.4% (n = 64,000). AID 628. CHO-M1 cells, Fluo-4 calcium, ACh EC80 antagonist mode; active compounds read low. B-score at 10 µM. P08482;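 active = calcium fluorescence response, raw or row-and-column corrected B-score, differing from the plate sample mean either way at a set confidence level, mostly lower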
# M1 agonist: activates the M1 muscarinic receptor; CHO-M1 cells, Fluo-4 calcium fluorescence, agonist mode; active compounds read high; B-score at 10 µM; actives 3% (n = 64,000);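 active = fluorescence rise, raw or as B-score row- and column-corrected plate score, outside the 99.7% band of its plate's samples, either direction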
# The depositor's hits bear a star; ? = inconclusive; · = no result given.
SMILES,Htt clearance,SF-1 act,D1 allo mod,RORA act,M1 antag,M1 agonist
c1ccc(OCCOc2ncnc3ccccc23)cc1,·,50*,·,38,0.045,-0.24
CCOC(=O)N1CCN(c2c(NCCCN3CCCCCC3)c(=O)c2=O)CC1,50,·,·,·,·,·
Cc1ccc(CSc2nc3c(c(=O)[nH]c(=O)n3C)n2CCC(C)C)cc1,5,-16,4,14,0.0082,0.043
COC(=O)c1sc2ccccc2c1-n1cccc1C(=O)C(=O)Nc1ccc(OC)cc1,-3,·,·,·,·,·
CC(=O)c1c(C)[nH]c(C(=O)Nc2cc(C)ccc2C)c1C,-17,-14,-1.9,0,-0.034,-0.043
CCCCCn1c(N2CCN(c3cccc(Cl)c3)CC2)nc2c1c(=O)[nH]c(=O)n2C,54,-4,4.9*,-10,-0.62,-0.039
N#Cc1c2c(c(NCc3ccco3)n3c1nc1ccccc13)CCC2,·,-18,-0.27,-11,-0.057,-0.49
Cc1ccc2cc3cc(C(=O)N4CC(C)CC(C)C4)oc3nc2c1 (centres undefined),·,40,0.032,17,0.7,-0.35
O=C(Nc1ccc2c(c1)oc1ccccc12)c1ccncc1,-19,1,-2,14,-0.34,-0.084
O=C(Nc1ccc(-c2nc3cccnc3s2)cc1)c1ccco1,·,14,-5*,25,-0.79,0.23
C/C(NCCN1CCOCC1)=C(\C#N)C(N)=O,·,·,0.76,·,0.54,-0.0031
COC(=O)CCn1nnc(-c2ccc(C(C)C)cc2)n1,6,-8,-2.5*,3,-0.61,0.0058
CC(C)NC(=O)c1cc(-c2ccc(Br)cc2)on1,-50,35,-2,66*,-0.75,0.033
CCCCCn1c(=O)[nH]c2cc(C(=O)NCCCN3CCCCC3)ccc2c1=O,-52,7,-1,-2,-0.61,-0.85
Cc1cccc(NC(=O)CCSc2nncn2C)c1,33,·,·,·,·,·
O=C(CCCn1c(=S)[nH]c2ccccc2c1=O)N1CCCCC1,73*,3,0.62,6,-0.23,-0.34
CN(C)S(=O)(=O)c1ccc(NC(=O)c2ccccn2)cc1,22,74*,-1.1,57*,-0.99,-1
O=C(CSc1ncn[nH]1)Nc1nnc(-c2ccccc2)s1,·,-16,-0.3,56*,0.0045,-0.23
CC1CC=C2C(C#N)=C(N)C(C#N)(C#N)C(c3cccs3)C2C1 (centres undefined),·,-9,-3,-1,1.1,12*
Cc1cnc(NC(=O)COc2ccccc2)s1,4,82*,0.052,54*,1.5,0.78
c1cncc(-c2nc3c4ccccc4nc(N4CCC(N5CCCCC5)CC4)n3n2)c1,·,11,0.83,11,-6.7*,-0.25
CCN(c1ccc(C)c(C)c1)S(=O)(=O)c1c(C)[nH]c(=O)[nH]c1=O,7,·,·,·,·,·
O=C(NC1CCCC1)c1ccc2nc(-c3ccco3)c(-c3ccco3)nc2c1,-26,-9,-0.28,-21,0.051,7.1*
N#Cc1c(/N=C/N2CCOCC2)sc2c1CCCCC2,-42,83*,-0.28,91*,·,·
O=C(c1cccs1)N1CCC(c2ccccc2)C1 (centres undefined),-82,30,0.36,49*,0.29,-0.52
SMILES,Htt clearance,SF-1 act,D1 allo mod,RORA act,M1 antag,M1 agonist
CCc1ccc(-c2cn(-c3nc(C)cc(C)n3)c(=N)o2)cc1,38,-17,1,3,-0.98,-0.57
COc1c2occc2c(OC)c2c(=O)cc(C(F)(F)C(F)(F)F)oc12,·,-11,1.1,-1,0.4,1.1
CCc1nc(NCCN2CCOCC2)c2oc3ccccc3c2n1,·,10,3.2*,-2,-0.32,-0.056
CNc1nc(-c2ccc(Cl)cc2)cs1,·,64*,·,47,-0.67,1.5
O=C(Nc1nc2ccccc2[nH]1)c1ccccc1F,68,-84,-7.9*,-86,0.19,-0.82
N#Cc1ccccc1NC(=O)c1ccc(-c2ccccc2Cl)o1,32,6,-0.44,22,-0.15,0.21
COCCn1c(C)cc(C(=O)COC(=O)c2n[nH]c3ccccc23)c1C,·,-67,-8.4*,-58,-0.11,-2
O=C(Cc1ccccc1)N1CCCC1c1ccccc1 (centres undefined),-34,0,-0.12,-26,0.96,-0.53
Cc1cc(NC(=O)NC(=O)c2ccc(F)cc2F)n[nH]1,47,7,-3.3*,10,0.00086,0.1
Cn1c(SC/C=C/c2ccccc2)nnc1-c1ccco1,13,-8,-1,22,-0.084,-0.7
O=C(Nc1ccc(S(=O)(=O)NC2CCCC2)cc1)c1cnccn1,·,-13,2,-14,-2.3,-0.67
Cc1cc(S(=O)(=O)NCCCN2CCOCC2)ccc1F,·,-8,-0.31,-3,0.12,-1.1
CCOC(=O)N1CCC(NC(=O)c2ccc3c(c2)sc2nc(-c4cccc(OC)c4)cn23)CC1,·,24,-2.6*,2,-1.2,1.5
Fc1ccc(OCc2nn3cnnc3s2)cc1,·,-13,-4*,-8,·,·
Brc1ccc(-c2nc(-c3cccnc3)no2)o1,·,66*,1.8,28,-0.16,-1.2
O=C(O)c1ccccc1NS(=O)(=O)c1cccc2cccnc12,77*,-8,0.039,15,-1.5,0.014
CC(C)(C)n1ncc2c(=O)n(CC(=O)c3ccc(Cl)cc3)cnc21,·,87*,-1,59*,-0.29,1
Cn1c(=O)c2c3c(sc2n2c(SCC(=O)c4ccc(Cl)cc4)nnc12)COC(C)(C)C3,·,-2,0.0038,-7,-0.24,0.028
Cc1c(NC(=O)C(C)NCC2CCCO2)c(=O)n(-c2ccccc2)n1C (centres undefined),-45,·,·,·,·,·
O=C(CSc1n[nH]c(-c2ccccc2)n1)c1ccc(O)c(O)c1,·,0,·,-2,1.2,-0.068
O=C(OCC(=O)N1CCN(C(=O)COC(=O)c2ccncc2)CC1)c1ccncc1,·,3,-0.071,-13,-1.1,-1.5
Cc1cccc(NC(=O)c2cnc3sccn3c2=O)c1C,·,45,·,74*,-1,0.059
CCOc1ccccc1N(C(=O)Cn1nnnc1-c1ccc(C)o1)C(CC)C(=O)NC(C)(C)C (centres undefined),-11,1,-0.15,-15,-0.59,0.65
O=C(NC1CCCC1)c1noc2c1CCCCC2,-8,·,·,·,·,·
N#Cc1ccc(N2CCN(C(=O)c3cccc(F)c3)CC2)c(F)c1,·,13,0.0031,1,-0.74,-1.8
SMILES,Htt clearance,SF-1 act,D1 allo mod,RORA act,M1 antag,M1 agonist
Cn1c(NCc2c[nH]c3ccccc23)nc2ccccc21,·,78*,-2.4,64*,-0.47,1.1
CCCOC(=O)C1[C@H]2C(=O)N(CC3CCCO3)C[C@]23C=C[C@H]1O3 (some centres undefined),0,8,0.092,21,0.28,-0.8
Cc1cc(C)n2nc(Nc3ccccc3)cc2n1,·,62*,0.43,23,0.35,-0.67
O=C(Nc1ccc2c(c1)OCO2)c1cnn2cccnc12,8,70*,0.1,61*,0.036,-0.24
C=CCn1cnc2c(NCc3ccccc3)ncnc21,·,65*,0.093,46,0.89,-0.4
CCc1nnc(NC(=O)c2cc3c(s2)CCCCC3)s1,-17,74*,-2.4*,34,0.64,-0.27
